Shown is part of a subset that was picked to be rich in hits.
PvdQ acylase = P. aeruginosa PvdQ acylase inhibition | purified PvdQ acylase, fluorescence plate reader | inhibition, % at 10 µM | 0.063% of 340,000 active | AID 488965; in the data active = inhibition above about 30%, passing the limit was not always enough;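 note: 0% = vehicle neutral wells and 100% = reference inhibitor wells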
CHOP inhibitor = inhibitors of CHOP induction in ER stress response. AID 2732. CHO-K1 CHOP-promoter luciferase, tunicamycin-induced, 15-18 h. inhibition, % at 10 µM. 3.8% of 220,000 active;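 active = compounds that reduced the stress-induced luciferase reporter signal by more than about 70% of percent inhibition, limit read from the data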;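 note: 0% = tunicamycin plus vehicle and 100% = wells without tunicamycin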
CHOP UPR activ = apoptotic UPR (CHOP) activation; CHO-CHOP luciferase reporter, luminescence; percent of tunicamycin response over DMSO baseline; activation, % at 10 µM; 0.34% of 330,000 active;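 active = at 10 µM dose, activation of 40% or more, normalized to positive control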;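 note: 100% = tunicamycin at 10 µg/mL and 0% = DMSO alone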
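Material: CHO-CHOP cells, stable luciferase reporter of PERK-eIF2a-CHOP signalling; quantity: 500 reporter cells seeded per well; buffer or medium: F12 medium containing 10% fetal bovine serum; compound: one dose, 10 µM in 0.5% DMSO; incubation: 6 h compound treatment, 37 °C; measured by: Steady-Glo luciferase luminescence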
XBP1 UPR activ = activators of adaptive arm of unfolded protein response (XBP1). activation, % at 20 µM. AID 463104. 0.33% of 330,000 active. CHO-XBP1 luciferase reporter, IRE1-XBP1 UPR activation, luminescence; percent of tunicamycin response, DMSO as zero;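 active = versus positive control, 20 µM dose yields 30% or more activation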;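 note: 100% = tunicamycin at 10 µg/mL and 0% = DMSO only wells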
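assay system = CHO-XBP1 luciferase reporter cells | amount = 1000 cells/well | buffer or medium = F12 plus 10% FBS | compound dosing = single point, 20 µM final compound, 1% DMSO | incubation = 16-18 h cell attachment at 37 °C, then 6 h compound exposure | detection = Steady-Glo luminescence read | controls = tunicamycin 10 µg/mL and vehicle-only wells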
Active calls of the source: *; x = not tested or not shown.

SMILES | PvdQ acylase | CHOP inhibitor | CHOP UPR activ | XBP1 UPR activ
Cc1cccc(N2CC(C(=O)Nc3ccc(N4CCOCC4)cc3)CC2=O)c1C (centres undefined) | -18 | x | 0 | -2
Cn1c(N)c(C(=O)COC(=O)C2CC(=O)N(Cc3ccccc3)C2)c(=O)n(C)c1=O (centres undefined) | 2 | 21 | -2 | 1
O=C(COC(=O)C1CCC1)Nc1ccc(Cl)cn1 | 5 | x | 0 | -2
COc1ccc2nc(C)cc(Nc3ccc(N4CCN(C)CC4)cc3)c2c1 | 12 | x | 2 | 1
CC(/C=C1\N=C(SCc2ccccc2Cl)SC1=O)=C\c1ccccc1 | 0 | 76* | 1 | 2
C=CCCc1ccc(C#N)c(SCc2c(C(=O)OCC)c3cc(OC(C)=O)c(Br)cc3n2C)n1 | -4 | 72* | 6 | -3
CC(/C=N/Nc1nc(N2CCCCC2)nc(N2CCCCC2)n1)=C\c1ccccc1 | 4 | 73* | 0 | -2
C=CCn1c(COc2ccc(CC)cc2)nnc1SC/C(O)=C(\C#N)c1nc2ccccc2[nH]1 | 2 | 88* | 1 | 0
CC(NCc1cccc(OCc2ccccc2)c1)C(O)c1ccccc1 (centres undefined) | -5 | -9 | 2 | -2
CN(Cc1ccccc1)c1nc(N)c([N+](=O)[O-])c(Nc2cccc(F)c2)n1 | -5 | 44 | 0 | 12
O=C(CSCc1ccccc1)N1CCN(c2cccc(C(F)(F)F)c2)CC1 | -22 | 85* | 1 | -7
COc1ccc(/C=N/NC(=O)c2csc(-n3nc(C)cc3C(F)(F)F)n2)cc1 | 2 | 79* | -3 | 1
Cc1ccc(Cn2c(=O)n(CCC(=O)NCc3ccc4c(c3)OCO4)c(=O)c3ccccc32)cc1 | -15 | 95* | 2 | 0
Cc1c(C(=O)NC2CCCc3ccccc32)oc2ccc(S(=O)(=O)N3CCCCC3)cc12 (centres undefined) | -14 | 85* | 1 | 14
O=C(NCc1cccnc1)/C(=C\c1ccc(-c2cccc(Cl)c2)o1)S(=O)(=O)c1ccccc1 | 2 | 43 | x | x
O=C(N/N=C/c1cccnc1)c1cc2c(ccc3ccccc32)o1 | -1 | 91* | -1 | 0
COCCNC(=O)/C(C#N)=C1\N=C(NC(=O)c2cccs2)c2ccccc21 | -2 | x | 2 | 0
Clc1ccc(C2=Nn3c(nnc3-c3n[nH]c4c3CCC4)SC2)cc1 | -10 | x | -3 | 15
CCCCN(Cc1ccco1)C(=O)c1cc2c(=O)[nH]c3ccc(C)cc3c2s1 | -14 | 73* | -2 | 4
Cc1ccc(/C=N/Nc2ccc(Cl)nn2)cc1 | -4 | 78* | 4 | 2
COc1ccc(-n2c(C)cc(C3=NNC(=NC4CC4)SC3)c2C)cc1 | 2 | 39 | x | x
CCN(CC(=O)NCCCn1ccnc1)S(=O)(=O)c1ccc(C)cc1 | -27 | x | 2 | -5
CCCCN(C)CCNC(=O)CCNC(=O)Cn1ccc2ccccc2c1=O | -2 | 26 | -1 | 4
Oc1cccc(C(O)CNCc2ccc(OCc3ccc(Cl)cc3Cl)cc2)c1 (centres undefined) | 5 | 104* | -1 | 2
O=C(Nc1ccc(S(=O)(=O)N2CCCC2)cc1)c1ccc(CN2CCc3ccccc3C2)cc1 | -12 | 70* | 6 | -1
SMILES | PvdQ acylase | CHOP inhibitor | CHOP UPR activ | XBP1 UPR activ
CC1CCC(C(C)C)C(OC(=O)C2=C3c4ccccc4S(=O)(=O)N3CC2)C1 (centres undefined) | -11 | 8 | -1 | -1
CCC(Cc1ccccc1)NC(=O)c1cc(S(=O)(=O)N2CCCCC2)c[nH]1 (centres undefined) | -12 | x | 2 | 7
Cn1c(SCC(=O)Nc2ccccc2)nc2c([nH]c3ccccc32)c1=O | 0 | 11 | -1 | 24
Cc1cc(/C=C(\C#N)C(=O)NC2CCCCCC2)c(C)[nH]1 | 2 | 5 | x | x
CCC(=O)c1ccccc1OCCCN1CCC(Cc2ccccc2)CC1 | -16 | x | 1 | -3
CCCCCn1c(=O)[nH]c2cc(C(=O)NCCN3CCCCC3C)ccc2c1=O (centres undefined) | -6 | x | -1 | -2
CCOC(=O)c1sc(Nc2ccc(OCC)cc2)nc1C | -23 | 73* | 2 | 5
CCSc1nc2c([nH]c3ccccc32)c(=O)n1C | -8 | 77* | -2 | 0
Cc1ccc(NCc2ccccc2OCc2ccccc2F)cc1 | -1 | 85* | 0 | 0
O=[N+]([O-])c1c(NCCCO)cc(SCc2ccco2)c2nonc12 | 1 | 19 | 0 | -1
Cc1ccc(S(=O)(=O)n2nc(OC(=O)c3ccccc3C)cc2N)cc1 | -14 | x | 1 | -7
O=c1c2ccccc2cnn1-c1nc2ccccc2[nH]1 | 4 | 93* | x | x
Cc1cc(C)cc(Nc2nc3ccccc3c(=O)[nH]2)c1 | -11 | 48 | -1 | 4
Cc1ccc(S(=O)(=O)c2c(C)nn(C(C)(C)C)c2OC(=O)c2cccs2)cc1 | -15 | 72* | 1 | -5
COc1ccc2c(c1)Cc1sc(NC(=O)c3ccccc3)nc1-2 | -10 | 84* | 8 | 3
CCOc1ccc(N2C(=O)C3ON(c4ccccc4)C(c4cccs4)C3C2=O)cc1 (centres undefined) | 1 | 31 | 1 | -3
Cn1c(=O)c2c(O)c(C=NCc3ccccc3)c(=O)n(C)c2n(C)c1=O | x | -13 | -1 | -4
CCOC(=O)c1sc(NC(=O)CSc2n[nH]c(-c3ccc(Cl)cc3Cl)n2)c(C#N)c1C | -8 | 75* | -3 | 0
O=C(CCC(=O)OCCCC(F)(F)C(F)(F)F)Nc1ccc(Cl)cc1Cl | -7 | 80* | -4 | -3
CCC(Cc1ccccc1)NS(=O)(=O)c1ccc2c(c1)NC(=O)C(C)S2 (centres undefined) | -5 | x | 0 | -3
COc1ccc2c(c1)Cc1sc(NC(=O)c3cccs3)nc1-2 | -13 | 74* | 5 | -1
CCOc1nc(CC(C)C)c2c(c1C#N)CC(C)(C)OC2 | 4 | 74* | 1 | -2
N/C(=N\OC(=O)c1cc(-c2ccccc2)nc2ccccc12)c1ccccn1 | -5 | 74* | 2 | 8
Cc1ccc(S(=O)(=O)Cc2ccc(C(=O)N3CCN(c4cc(C)ccc4C)CC3)o2)cc1 | -10 | 95* | x | x
CCOc1ccc(N2CC(C(=O)Nc3cccc(C(=O)NC4CC4)c3)CC2=O)cc1 (centres undefined) | -12 | x | -3 | 0
CCOc1ccc(OCC)c(NC(=O)CSc2nc3cccnc3n2C)c1 | 13 | -3 | -1 | -2
CC1=C(OC(=O)c2ccccc2)C(C)(C)C(c2ccccc2)OC1=O (centres undefined) | -7 | 81* | -1 | -5
CN(C)CCN(C(=O)/C=C/c1cccs1)c1nc2c(F)cc(F)cc2s1 | -5 | 106* | -3 | -3
CSc1nc2ccc(NS(=O)(=O)c3cccc(Cl)c3Cl)cc2s1 | -7 | 32 | 1 | -1
CC(C)NS(=O)(=O)c1ccc(OCC(=O)NCc2ccc3c(c2)OCO3)c(Cl)c1 | -7 | 24 | -2 | -3

High-throughput results (PubChem)
